In ChEMBL document CHEMBL3244318, “Prostaglandins and congeners. 14. Synthesis and bronchodilator activity of dl-16,16-trimethyleneprostaglandins” (1977):
Calls of active or inactive are those of the source. The calls are words filed in the database; no cut-off is given here.

Columns and labels:
[1] = system: Cavia porcellus; test: Bronchodilatory activity in iv dosed Hartley guinea pig assessed as inhibition of serotonin-induced constriction compound of total 3 to 4 doses at 15 mins interval starting first dose 2 mins post challenge; type: functional
Outline: (§1)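 Ventilated, curarized guinea pigs received repeated 12-s IV spasmogen injections every 5 min, tuned to a 20-50 cm water rise in tracheal pressure. Three or four logarithmically spaced IV doses were given over 1 min, at 15-min intervals, with at least four animals per spasmogen. ED50 is the dose giving -50% spasm variation, taken from a semilog regression. When -50% was not reached, ED50 is reported as greater than the top dose.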

[2] = system: Cavia porcellus; test: Bronchodilatory activity in iv dosed Hartley guinea pig assessed as inhibition of histamine-induced constriction compound of total 3 to 4 doses at 15 mins interval starting first dose 2 mins post challenge; type: functional; outline: as §1
[3] = system: Cavia porcellus; test: Bronchodilatory activity in iv dosed Hartley guinea pig assessed as inhibition of acetylcholine-induced constriction compound of total 3 to 4 doses at 15 mins interval starting first dose 2 mins post challenge; type: functional; outline: as §1
[4] = system: Cavia porcellus; test: Bronchodilatory activity in iv dosed Hartley guinea pig assessed as inhibition of acetylcholine-induced constriction at 3.2 mg/kg, iv of total 3 to 4 doses at 15 mins interval starting 2 mins post challenge; type: functional
Outline: (§2)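 Artificially ventilated, curarized guinea pigs. Spasmogen was given IV in 12-s injections every 5 min, adjusted to raise tracheal pressure by 20-50 cm water. After three similar control spasms, drug was infused IV over 1 min. Sodium salts were given in water and esters in 10% aqueous ethanol. Read-out was % variation of spasm amplitude versus control, in at least four animals per spasmogen.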

[5] = system: Cavia porcellus; test: Bronchodilatory activity in iv dosed Hartley guinea pig assessed as inhibition of histamine-induced constriction at 3.2 mg/kg, iv of total 3 to 4 doses at 15 mins interval starting 2 mins post challenge; type: functional; outline: as §2
[6] = system: Cavia porcellus; test: Bronchodilatory activity in iv dosed Hartley guinea pig assessed as inhibition of serotonin-induced constriction at 3.2 mg/kg, iv of total 3 to 4 doses at 15 mins interval starting 2 mins post challenge; type: functional; outline: as §2
[7] = system: Canis familiaris; test: Bronchodilatory activity in anesthetized dog assessed as inhibition of pilocarpine-induced bronchospasms compound administered through aerosol 15 mins post challenge measured up to 1 hr; type: functional, organism-based; conditions: Canis lupus familiaris
[8] = Cavia porcellus, Hartley, iv, read-out: ED50

SMILES: CCCCC1([C@H](O)/C=C/C2CCC(=O)[C@@H]2CCCCCCC(=O)OCC)CCC1 (mixture of isomers)
- ED50 [1]: 409 µg/kg
- ED50 [2, 8]: 15.1 µg/kg

SMILES: CCCCC1([C@@H](O)/C=C/C2CCC(=O)[C@@H]2CCCCCCC(=O)OCC)CCC1 (mixture of isomers)
- ED50 [3, 8]: 2.06 µg/kg
- ED50 [2, 8]: 32 µg/kg

SMILES: CCCCC1([C@H](O)/C=C/C2CCC(=O)[C@@H]2CCCCCCC(=O)O)CCC1 (mixture of isomers)
- ED50 ([3]; Cavia porcellus, Hartley, iv): 47.8 µg/kg
- ED50 [2, 8]: 2.4 µg/kg

SMILES: CCCCC1([C@@H](O)/C=C/C2CCC(=O)[C@@H]2CCCCCCC(=O)O)CCC1 (mixture of isomers)
- ED50 [1]: 20.3 µg/kg
- inhibition in vivo at 3.2 mg/kg [4]: < 50%
- ED50 [2, 8]: 13.9 µg/kg

SMILES: CCCCC1([C@H](O)/C=C/C2CCC(=O)[C@@H]2C/C=C\CCCC(=O)O)CCC1 (mixture of isomers)
- ED50 [1]: 7.67 µg/kg
- ED50 [3, 8]: 24.2 µg/kg
- ED50 [2, 8]: 2.2 µg/kg

SMILES: CCCCC1([C@@H](O)/C=C/C2CCC(=O)[C@@H]2C/C=C\CCCC(=O)O)CCC1 (mixture of isomers)
- inhibition in vivo at 3.2 mg/kg [4]: < 50%
- inhibition in vivo at 3.2 mg/kg [5]: < 50%

SMILES: CCCCC1([C@H](O)/C=C/C2CCC(=O)[C@@H]2CCCCCC(=O)OCC)CCC1 (mixture of isomers)
- inhibition in vivo at 3.2 mg/kg [6]: < 50%
- inhibition in vivo at 3.2 mg/kg [4]: < 50%
- inhibition in vivo at 3.2 mg/kg [5]: < 50%

SMILES: CCCCC1([C@H](O)/C=C/C2CCC(=O)[C@@H]2C/C=C\CCCC(=O)OCC)CCC1 (mixture of isomers)
- ED50 [1]: 135 µg/kg
- ED50 [2, 8]: 221 µg/kg

SMILES: CCCCC1([C@@H](O)/C=C/C2CCC(=O)[C@@H]2C/C=C\CCCC(=O)OCC)CCC1 (mixture of isomers)
- inhibition in vivo at 3.2 mg/kg [6]: < 50%
- inhibition in vivo at 3.2 mg/kg [4]: < 50%
- inhibition in vivo at 3.2 mg/kg [5]: < 50%

SMILES: CCCCC1([C@H](O)/C=C/C2CCC(=O)[C@@H]2CCCCCC(=O)O)CCC1 (mixture of isomers)
- ED50 [1]: 32 µg/kg
- ED50 [3, 8]: 320 µg/kg
- ED50 [2, 8]: 32 µg/kg

SMILES: CCCCC1([C@H](O)/C=C/C2CCC(=O)[C@@H]2CCCCCCCC(=O)OCC)CCC1 (mixture of isomers)
- inhibition in vivo at 3.2 mg/kg [6]: < 50%
- inhibition in vivo at 3.2 mg/kg [4]: < 50%
- inhibition in vivo at 3.2 mg/kg [5]: < 50%

SMILES: CCCCC1([C@@H](O)/C=C/C2CCC(=O)[C@@H]2CCCCCCCC(=O)OCC)CCC1 (mixture of isomers)
- inhibition in vivo at 3.2 mg/kg [6]: < 50%
- inhibition in vivo at 3.2 mg/kg [4]: < 50%
- inhibition in vivo at 3.2 mg/kg [5]: < 50%

SMILES: CCCCC1([C@H](O)/C=C/C2CCC(=O)[C@@H]2CCCCCCCC(=O)O)CCC1 (mixture of isomers)
- inhibition in vivo at 3.2 mg/kg [6]: < 50%
- inhibition in vivo at 3.2 mg/kg [4]: < 50%
- inhibition in vivo at 3.2 mg/kg [5]: < 50%

SMILES: CCCCC1([C@@H](O)/C=C/C2CCC(=O)[C@@H]2CCCCCCCC(=O)O)CCC1 (mixture of isomers)
- inhibition in vivo at 3.2 mg/kg [6]: < 50%
- inhibition in vivo at 3.2 mg/kg [4]: < 50%
- inhibition in vivo at 3.2 mg/kg [5]: < 50%

SMILES: CCCCC1([C@H](O)/C=C/C2CCC(=O)[C@@H]2CCCCCCCCC(=O)OCC)CCC1 (mixture of isomers)
- ED50 [1]: 4380 µg/kg
- inhibition in vivo at 3.2 mg/kg [4]: < 50%
- ED50 [2, 8]: 6210 µg/kg

SMILES: CCCCC1([C@@H](O)/C=C/C2CCC(=O)[C@@H]2CCCCCCCCC(=O)OCC)CCC1 (mixture of isomers)
- inhibition in vivo at 3.2 mg/kg [6]: < 50%
- inhibition in vivo at 3.2 mg/kg [4]: < 50%
- inhibition in vivo at 3.2 mg/kg [5]: < 50%

SMILES: CCCCC1([C@H](O)/C=C/C2CCC(=O)[C@@H]2CCCCCCCCC(=O)O)CCC1 (mixture of isomers)
- inhibition in vivo at 3.2 mg/kg [6]: < 50%
- inhibition in vivo at 3.2 mg/kg [4]: < 50%
- inhibition in vivo at 3.2 mg/kg [5]: < 50%

SMILES: CCCCC1([C@@H](O)/C=C/C2CCC(=O)[C@@H]2CCCCCCCCC(=O)O)CCC1 (mixture of isomers)
- inhibition in vivo at 3.2 mg/kg [6]: < 50%
- inhibition in vivo at 3.2 mg/kg [4]: < 50%
- inhibition in vivo at 3.2 mg/kg [5]: < 50%

SMILES: CCCCC1([C@H](O)/C=C/C2CCC(=O)[C@@H]2CCCCC(C)(C)CC(=O)OCC)CCC1 (mixture of isomers)
- inhibition in vivo at 3.2 mg/kg [6]: < 50%
- inhibition in vivo at 3.2 mg/kg [4]: < 50%
- inhibition in vivo at 3.2 mg/kg [5]: < 50%

SMILES: CCCCC1([C@@H](O)/C=C/C2CCC(=O)[C@@H]2CCCCC(C)(C)CC(=O)OCC)CCC1 (mixture of isomers)
- inhibition in vivo at 3.2 mg/kg [6]: < 50%
- inhibition in vivo at 3.2 mg/kg [4]: < 50%
- inhibition in vivo at 3.2 mg/kg [5]: < 50%

SMILES: CCCCC1([C@H](O)/C=C/C2CCC(=O)[C@@H]2CCCCC(C)(C)CC(=O)O)CCC1 (mixture of isomers)
- inhibition in vivo at 3.2 mg/kg [6]: < 50%
- inhibition in vivo at 3.2 mg/kg [4]: < 50%
- inhibition in vivo at 3.2 mg/kg [5]: < 50%

SMILES: CCCCC1([C@@H](O)/C=C/C2CCC(=O)[C@@H]2CCCCC(C)(C)CC(=O)O)CCC1 (mixture of isomers)
- inhibition in vivo at 3.2 mg/kg [6]: < 50%
- inhibition in vivo at 3.2 mg/kg [4]: < 50%
- inhibition in vivo at 3.2 mg/kg [5]: < 50%

SMILES: CCCCC1([C@H](O)/C=C/C2CCC(=O)[C@@H]2CCCCSCC(=O)OCC)CCC1 (mixture of isomers)
- ED50 [1]: 300 µg/kg
- ED50 [3, 8]: 909 µg/kg
- ED50 [2, 8]: 30 µg/kg

SMILES: CCCCC1([C@@H](O)/C=C/C2CCC(=O)[C@@H]2CCCCSCC(=O)OCC)CCC1 (mixture of isomers)
- inhibition in vivo at 3.2 mg/kg [6]: < 50%
- inhibition in vivo at 3.2 mg/kg [4]: < 50%
- ED50 [2, 8]: > 672 µg/kg

SMILES: CCCCC1([C@H](O)/C=C/C2CCC(=O)[C@@H]2CCCCSCC(=O)O)CCC1 (mixture of isomers)
- ED50 [1]: 171 µg/kg
- inhibition in vivo at 3.2 mg/kg [4]: < 50%
- ED50 [2, 8]: 91.2 µg/kg

SMILES: CCCCC1([C@@H](O)/C=C/C2CCC(=O)[C@@H]2CCCCSCC(=O)O)CCC1 (mixture of isomers)
- inhibition in vivo at 3.2 mg/kg [6]: < 50%
- inhibition in vivo at 3.2 mg/kg [4]: < 50%
- ED50 [2, 8]: 606 µg/kg

SMILES: CCCCC1([C@H](O)/C=C/C2[C@H](O)CC(=O)[C@@H]2CCCCCCC(=O)O)CCC1 (mixture of isomers)
- ED50 [1]: 1.26 µg/kg
- ED50 [3, 8]: 1.45 µg/kg
- inhibition [7]: Active
- ED50 [2]: 0.555 µg/kg

SMILES: CCCCC1([C@@H](O)/C=C/C2[C@H](O)CC(=O)[C@@H]2CCCCCCC(=O)O)CCC1 (mixture of isomers)
- ED50 [1]: 43.9 µg/kg
- ED50 [3, 8]: 30 µg/kg
- inhibition [7]: Active
- ED50 [2, 8]: 17 µg/kg

SMILES: CCCCC1([C@H](O)/C=C/C2[C@H](O)CC(=O)[C@@H]2C/C=C\CCCC(=O)O)CCC1 (mixture of isomers)
- ED50 [1]: 2.51 µg/kg
- ED50 [3, 8]: 1.06 µg/kg
- ED50 [2, 8]: 1.54 µg/kg

SMILES: CCCCC1([C@@H](O)/C=C/C2[C@H](O)CC(=O)[C@@H]2C/C=C\CCCC(=O)O)CCC1 (mixture of isomers)
- ED50 [1]: 305 µg/kg
- ED50 [3, 8]: 32 µg/kg
- ED50 [2, 8]: 48.4 µg/kg

SMILES: CCCC1([C@H](O)/C=C/C2[C@H](O)CC(=O)[C@@H]2C/C=C\CCCC(=O)O)CCC1 (mixture of isomers)
- ED50 [1]: 3 µg/kg
- ED50 [3, 8]: 3 µg/kg
- ED50 [2]: 0.0979 µg/kg

SMILES: CCCC1([C@@H](O)/C=C/C2[C@H](O)CC(=O)[C@@H]2C/C=C\CCCC(=O)O)CCC1 (mixture of isomers)
- ED50 [1]: 265 µg/kg
- inhibition in vivo at 3.2 mg/kg [4]: < 50%
- ED50 [2, 8]: 46.7 µg/kg

SMILES: CCCCC[C@H](O)/C=C/[C@H]1[C@H](O)CC(=O)[C@@H]1CCCCCCC(=O)O [ALPROSTADIL]
- ED50 [1]: 1.07 µg/kg
- ED50 [3]: 3.3 µg/kg
- inhibition [7]: Active
- ED50 [2, 8]: 0.7 µg/kg
